The results in this text go back to ChEMBL document CHEMBL3739414, “Synthesis and biological evaluation of methylated scutellarein analogs based on metabolic mechanism of scutellarin in vivo” (Eur J Med Chem, 2015).

Data set [1] can be described thus: Antioxidant activity in rat PC12 cells assessed as inhibition of H2O2-induced cytotoxicity at 25 uM after 4 hrs by MTT assay. The data set is classed as functional. The settings on record: PC-12, 4 h. In outline:
(§1)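 PC12 cells seeded at 5×10^4 cells/ml and cultured 24 h at 37 °C, 5% CO2. The model group got 400 µM H2O2 for 1 h before drug at 25 or 50 µM; the control group got serum-free DMEM. Five wells per group. MTT 4 h at 37 °C, formazan dissolved in DMSO, absorbance read at 517 nm; inhibiting rate of H2O2 cytotoxicity calculated from absorbance.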
Background: Tetrazolium dyes change colour on reduction, which living cells bring about.

Data set [2] relates to Plasma. Kind of data set: Antithrombotic activity in New Zealand white rabbit platelet-poor plasma assessed as increase of activated partial thromboplastin time at 100 uM after 3 mins (reference value: 30.58 +/- 1.55 seconds). Type of data set: functional, Oryctolagus cuniculus. In outline:
(§2)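 Citrated blood (3.8% citrate, 1:9) spun 3000 rpm for 10 min to give platelet-poor plasma. Compounds dissolved in 80% ethanol at 100 μM. Kit assays run on a coagulometer at 37 °C with 3 min incubations. TT: plasma, then thrombin plus sample. PT: plasma, then thromboplastin plus sample. APTT: sample, plasma and activator. FIB: plasma, FIB reagent and sample. Mean ± S.D., n = 4.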

The test system of data set [3] is Plasma. The experiment in a line: Antithrombotic activity in New Zealand white rabbit platelet-poor plasma assessed as increase of prothrombin time at 100 uM after 3 mins (reference value: 4.99 +/- 0.18 seconds). The data set is classed as functional, Oryctolagus cuniculus. An outline of the steps:
as §2

A short description of data set [4]: Antioxidant activity assessed as DPPH radical scavenging activity after 30 mins. Type of data set: physicochemical. An outline of the steps: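 Sample in DMSO at 5–500 μM mixed 1:1 with 0.2 mM DPPH in ethanol; DMSO control. Reaction 30 min at 25 °C, absorbance at 517 nm. Scavenging % = [1 − (A1 − A2)/A0] × 100, with a no-DPPH sample blank. IC50 = concentration giving 50% loss of DPPH radical.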
(In general: Loss of DPPH colour is used to gauge radical scavenging.)

Data set [5] is described as follows: Aqueous solubility of the compound in water after 1 hr by UV-vis spectrophotometer analysis. Type of data set: physicochemical. In outline: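 Standard curves from methanol solutions at 0.1–10 µg/ml, UV read at 334 nm. Compound (150 µg) dissolved in 10 ml water by ultrasound for 1 h at room temperature, left 30 min, centrifuged. Supernatant measured by UV scan and solubility read from the standard curve.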

For data set [6], the system named is Plasma. Kind of data set: Antithrombotic activity in New Zealand white rabbit platelet-poor plasma assessed as reduction of fibrinogen at 100 uM after 3 mins (reference value: 7.02+/- 0.16 g/L).
In data set [7] the test system is Plasma. The experiment in a line: Antithrombotic activity in New Zealand white rabbit platelet-poor plasma assessed as increase of thrombin time at 100 uM after 3 mins (reference value: 20.25 +/- 1.02 seconds). Type of data set: functional, Oryctolagus cuniculus. An outline of the steps: as §2
Data set [8] in a line: N-octanol/0.15 M NaCl partition coefficient, log P of the compound after 5 hrs by spectrophotometric analysis. Type of data set: physicochemical. An outline of the steps:
(§3)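 Shake-flask method. Stock (10 µg/ml) diluted into buffer (0.1 mol/L HCl, 0.15 mol/L NaCl or 0.15 mol/L NaHCO3) and mixed with an equal volume of mutually saturated n-octanol, protected from light. Vortexed 3 min, then shaken 5 h at 25 °C. Both phases read at 334 nm; logP = log([C]octanol/[C]aqueous).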

The nature of data set [9]: N-octanol/0.1 M HCl partition coefficient, log P of the compound after 5 hrs by spectrophotometric analysis. The data set is classed as physicochemical. An outline of the steps:
as §3

Data set [10] can be described thus: Antioxidant activity in rat PC12 cells assessed as inhibition of H2O2-induced cytotoxicity at 50 uM after 4 hrs by MTT assay. Type of data set: functional. The settings on record: PC-12, 4 h. An outline of the steps: as §1
Data set [11] is described as follows: N-octanol/0.15 M NaHCO3 partition coefficient, log P of the compound after 5 hrs by spectrophotometric analysis. The data set is classed as physicochemical. An outline of the steps:
as §3

Structures are written as SMILES. ≈ marks a conversion by molar mass, not a printed value.

`COc1ccc(-c2cc(=O)c3c(O)c(OC)c(OC)cc3o2)cc1` [SALVIGENIN]: the inhibition (as a rule, the share of the control response that was lost under treatment) at 25 µM in [1] was determined as 11.1%. In the data set on Plasma [2], the APTT is 36 s. Besides, the PT with Plasma [3] is recorded as 6.75 s. In addition, the half-inhibitory concentration (IC50) (usually the concentration that inhibits the measured activity by half) in [4] is 463 µM. The solubility (commonly the dissolved amount per volume that the medium holds) at 1 h in data set [5] was found to be 0.31 µg/mL (≈ 0.944 µM). Moreover, in the data set on Plasma [6], the Activity was found to be 5.96 g/L. Also, the TT in the data set with Plasma [7] is given as 29.03 s. In addition, the values for the logP at 5 h in [8], in data set [9] and in data set [11] were 2.55, 2.64 and 2.27, respectively. For the same compound, the inhibition at 50 µM in data set [10] worked out at 20.4%.

On to `COc1c(O)cc2oc(-c3ccc(O)cc3)cc(=O)c2c1O` [HISPIDULIN], for which, in [1], the inhibition at 25 µM came out at 62.4%. For the same compound, in the data set with Plasma [2], the APTT is given as 33.1 s. Moreover, the PT with Plasma [3] turned out to be 6.25 s. Further, the concentration for half-maximal inhibition (IC50) in data set [4] came to 23.7 µM. This compound registered a solubility at 1 h in data set [5] of 4.27 µg/mL (≈ 14.2 µM). Further, in the data set on Plasma [6], the Activity is recorded as 5.38 g/L. For the same compound, in the data set on Plasma [7], the TT is listed as 25.96 s. The logP (commonly the decadic logarithm of the partition coefficient of the neutral form, usually between octanol and water) at 5 h in data set [8] came to 1.68; in [9] it was 1.77; in [11], 1.02. Moreover, in data set [10], the inhibition at 50 µM was 88%.

`COc1ccc(-c2cc(=O)c3c(O)c(O)c(OC)cc3o2)cc1` [LADANEIN]: the inhibition at 25 µM in data set [1] was 48.2%. Further, the APTT in the data set with Plasma [2] turned out to be 38.28 s. In addition, the PT in the data set with Plasma [3] is given as 6.93 s. Further, the half-maximal inhibitory concentration (IC50) in [4] was 159 µM. In data set [5], this compound yielded a solubility at 1 h of 3.2 µg/mL (≈ 10.2 µM). The Activity in the data set on Plasma [6] was 5.94 g/L. Moreover, the TT in the data set with Plasma [7] is listed as 23.33 s. Further, the log partition coefficient (logP) at 5 h in data set [8] was 1.79; in data set [9], 1.94; in data set [11] it was 1.4. Also, the inhibition at 50 µM in [10] was determined as 74.3%.

As to `COc1cc2oc(-c3ccc(O)cc3)cc(=O)c2c(O)c1O`, the inhibition at 25 µM in data set [1] came out at 56.2%. Also, the APTT with Plasma [2] amounted to 34.49 s. The PT in the data set with Plasma [3] came to 6.55 s. Moreover, the IC50 in [4] came to 30.2 µM. In data set [5], the concentration in solution (solubility at 1 h) came to 4.56 µg/mL (≈ 15.2 µM). For the same compound, the Activity in the data set with Plasma [6] came to 5.74 g/L. The TT in the data set with Plasma [7] was 25.48 s. In addition, the log partition coefficient (logP) at 5 h in data set [8] was 1.54; in [9] it was 1.59; in data set [11], 1.03. Besides, the inhibition at 50 µM in data set [10] was 82.3%.

As to `COc1ccc(-c2cc(=O)c3c(O)c(O)c(O)cc3o2)cc1`, the inhibition at 25 µM in data set [1] was found to be 63.3%. Also, the APTT in the data set with Plasma [2] is listed as 31.53 s. For the same compound, the PT with Plasma [3] is reported as 6.4 s. For the same compound, the half-maximal inhibitory concentration (IC50) in [4] came out at 25.3 µM. In [5], this compound had a solubility at 1 h of 6.31 µg/mL (≈ 21 µM). In the data set on Plasma [6], the Activity was found to be 5.67 g/L. In the data set with Plasma [7], the TT worked out at 24.98 s. Further, the lipophilicity (logP) at 5 h came out at 1.41 in data set [8], 1.65 in [9] and 0.785 in data set [11]. Besides, in data set [10], the inhibition at 50 µM turned out to be 89.4%.

With `COc1ccc(-c2cc(=O)c3c(O)c(OC)c(O)cc3o2)cc1` [PECTOLINARIGENIN], in data set [1], the inhibition at 25 µM came to 44.2%. The APTT in the data set with Plasma [2] worked out at 30.48 s. The PT in the data set with Plasma [3] stood at 6.53 s. Further, the half-maximal inhibitory concentration (IC50) in [4] was 170 µM. This compound also came in with a solubility at 1 h in data set [5] of 1.36 µg/mL (≈ 4.33 µM). Moreover, in the data set with Plasma [6], the Activity is listed as 5.92 g/L. In addition, the TT with Plasma [7] is recorded as 27.45 s. The lipophilicity (logP) at 5 h in [8] amounted to 2.09; in [9] it was 2.14; in data set [11] it was 1.86. Also, the inhibition at 50 µM in [10] worked out at 68.1%.

On to `O=C(O)[C@H]1O[C@@H](Oc2cc3oc(-c4ccc(O)cc4)cc(=O)c3c(O)c2O)[C@H](O)[C@@H](O)[C@@H]1O` [SCUTELLARIN], for which the inhibition at 25 µM in data set [1] is 53.1%. Moreover, the APTT in the data set with Plasma [2] was found to be 34.18 s. The PT in the data set on Plasma [3] was determined as 6.28 s. Further, the IC50 in data set [4] was found to be 27.9 µM. Moreover, the Activity in the data set on Plasma [6] is 6.13 g/L. Further, in the data set with Plasma [7], the TT came to 23.08 s. In addition, the lipophilicity (logP) at 5 h in data set [8] was 0.365; in [9], 0.592; in data set [11], -0.0513. In addition, in [10], the inhibition at 50 µM worked out at 79.2%.

Regarding `COc1cc2oc(-c3ccc(O)cc3)cc(=O)c2c(O)c1OC` [CIRSIMARITIN], the inhibition at 25 µM in data set [1] is 52.2%. Besides, in the data set with Plasma [2], the APTT was found to be 39.42 s. Moreover, the PT in the data set with Plasma [3] is reported as 6.95 s. Further, in data set [4], the IC50 was 190 µM. The compound further returned a solubility at 1 h in data set [5] of 1.53 µg/mL (≈ 4.87 µM). In addition, the Activity in the data set with Plasma [6] stood at 5.65 g/L. Moreover, the TT in the data set on Plasma [7] came out at 25.1 s. In addition, the values for the logP at 5 h in data set [8], in data set [9] and in data set [11] were 2.14, 2.19 and 1.81, respectively. Also, in [10], the inhibition at 50 µM was found to be 76.1%.

As for `O=c1cc(-c2ccc(O)cc2)oc2cc(O)c(O)c(O)c12` [SCUTELLAREIN], in data set [1], the inhibition at 25 µM turned out to be 64.6%. Moreover, the APTT with Plasma [2] is recorded as 36.65 s. Moreover, in the data set with Plasma [3], the PT came out at 5.93 s. Also, in data set [4], the concentration for half-maximal inhibition (IC50) was determined as 22.6 µM. The Activity in the data set with Plasma [6] came out at 6.84 g/L. The TT in the data set with Plasma [7] is on record as 24.4 s. For the same compound, the logP at 5 h amounted to 0.772 in data set [8], 0.892 in [9] and 0.48 in data set [11]. Besides, the inhibition at 50 µM in data set [10] amounted to 91.2%.

Take `COc1c(O)c(O)cc2oc(-c3ccc(O)cc3)cc(=O)c12`: the inhibition at 25 µM in data set [1] stood at 54.4%. The APTT in the data set with Plasma [2] is reported as 30.53 s. In addition, in the data set with Plasma [3], the PT was determined as 6.65 s. Further, in [4], the half-inhibitory concentration (IC50) came out at 28.9 µM. In data set [5], this compound came in with a solubility at 1 h of 5.72 µg/mL (≈ 19 µM). The Activity with Plasma [6] amounted to 5.58 g/L. Besides, the TT with Plasma [7] came to 22.6 s. In addition, the logP at 5 h in data set [8] came out at 1.47; in [9] it was 1.55; in [11], 0.892. Also, the inhibition at 50 µM in [10] came out at 81.4%.
